Measurements from ChEMBL document CHEMBL1914406, “Inhibitory effect of novel 5-O-acyl juglones on mammalian DNA polymerase activity, cancer cell growth and inflammatory response” (Bioorg Med Chem, 2011).
Calls of active or inactive are those of the source. No cut-off for these calls is given here.

Legend:
[1] = biological target: DNA-directed DNA/RNA polymerase mu (Homo sapiens, UniProt Q9NP87); assay: Inhibition of His-tagged human DNA polymerase mu using poly(dA)/oligo(dT)18 (A/T = 2/1) and dTTP as the DNA template-primer and nucleotide substrate after 60 mins
Sequence of DNA-directed DNA/RNA polymerase mu (Q9NP87 whole entry): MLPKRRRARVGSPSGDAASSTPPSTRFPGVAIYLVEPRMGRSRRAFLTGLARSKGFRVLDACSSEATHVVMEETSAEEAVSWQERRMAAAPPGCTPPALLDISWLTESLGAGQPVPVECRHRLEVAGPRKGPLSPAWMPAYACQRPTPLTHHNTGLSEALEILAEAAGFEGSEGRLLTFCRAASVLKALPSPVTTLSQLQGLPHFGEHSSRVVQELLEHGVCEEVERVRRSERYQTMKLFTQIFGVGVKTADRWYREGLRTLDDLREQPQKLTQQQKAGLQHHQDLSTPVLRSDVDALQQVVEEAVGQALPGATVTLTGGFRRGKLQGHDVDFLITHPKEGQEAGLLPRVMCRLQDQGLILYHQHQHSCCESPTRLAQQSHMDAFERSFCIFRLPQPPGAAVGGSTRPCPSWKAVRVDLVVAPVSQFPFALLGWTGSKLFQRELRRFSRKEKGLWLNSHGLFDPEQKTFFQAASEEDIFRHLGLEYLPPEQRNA
Summary of the method: (§1)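 Compound in DMSO, sonicated 30 s. Premixed 0 °C, 10 min with enzyme (0.05 units) in 50 mM Tris-HCl pH 7.5, 1 mM DTT, 50% glycerol, 0.1 mM EDTA, then added to standard reaction mixture. Template-primers: poly(dA)/oligo(dT)18 (2/1) for pols, oligo(dT)18 for TdT, poly(rA)/oligo(dT)18 for HIV-1 RT, with [3H]dTTP. 60 min at 37 °C (Taq 74 °C). Activity relative to no-inhibitor control; mean ± SE of three experiments.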

[2] = biological target: DNA nucleotidylexotransferase (Bos taurus, UniProt P06526); assay: Inhibition of calf thymus TdT using oligo(dT)18 (3'-OH) and dTTP as the DNA template-primer and nucleotide substrate after 60 mins; summary of the method: as §1
Sequence of DNA nucleotidylexotransferase (P06526 whole entry, the tested form may be a part): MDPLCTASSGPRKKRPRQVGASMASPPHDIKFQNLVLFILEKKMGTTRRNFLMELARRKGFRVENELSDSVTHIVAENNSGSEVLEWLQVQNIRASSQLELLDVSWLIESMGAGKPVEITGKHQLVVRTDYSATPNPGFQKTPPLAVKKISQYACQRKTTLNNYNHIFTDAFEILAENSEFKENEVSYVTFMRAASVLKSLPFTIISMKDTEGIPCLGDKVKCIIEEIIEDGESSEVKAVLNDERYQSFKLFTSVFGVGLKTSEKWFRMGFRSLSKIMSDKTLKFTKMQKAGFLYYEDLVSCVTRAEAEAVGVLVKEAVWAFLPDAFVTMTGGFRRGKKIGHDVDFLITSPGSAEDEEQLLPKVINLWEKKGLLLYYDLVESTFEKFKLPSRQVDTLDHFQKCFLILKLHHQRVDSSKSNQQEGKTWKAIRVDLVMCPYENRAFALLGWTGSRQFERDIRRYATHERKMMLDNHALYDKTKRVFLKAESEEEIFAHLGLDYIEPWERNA

DNA polymerase eta = DNA polymerase eta (Homo sapiens, UniProt Q9Y253); assay: Inhibition of C-terminal His6-tagged human DNA polymerase eta (amino acids 1 to 511) using poly(dA)/oligo(dT)18 (A/T = 2/1) and dTTP as the DNA template-primer and nucleotide substrate after 60 mins; summary of the method: as §1
Sequence of DNA polymerase eta (Q9Y253 whole entry, the tested form may be a part): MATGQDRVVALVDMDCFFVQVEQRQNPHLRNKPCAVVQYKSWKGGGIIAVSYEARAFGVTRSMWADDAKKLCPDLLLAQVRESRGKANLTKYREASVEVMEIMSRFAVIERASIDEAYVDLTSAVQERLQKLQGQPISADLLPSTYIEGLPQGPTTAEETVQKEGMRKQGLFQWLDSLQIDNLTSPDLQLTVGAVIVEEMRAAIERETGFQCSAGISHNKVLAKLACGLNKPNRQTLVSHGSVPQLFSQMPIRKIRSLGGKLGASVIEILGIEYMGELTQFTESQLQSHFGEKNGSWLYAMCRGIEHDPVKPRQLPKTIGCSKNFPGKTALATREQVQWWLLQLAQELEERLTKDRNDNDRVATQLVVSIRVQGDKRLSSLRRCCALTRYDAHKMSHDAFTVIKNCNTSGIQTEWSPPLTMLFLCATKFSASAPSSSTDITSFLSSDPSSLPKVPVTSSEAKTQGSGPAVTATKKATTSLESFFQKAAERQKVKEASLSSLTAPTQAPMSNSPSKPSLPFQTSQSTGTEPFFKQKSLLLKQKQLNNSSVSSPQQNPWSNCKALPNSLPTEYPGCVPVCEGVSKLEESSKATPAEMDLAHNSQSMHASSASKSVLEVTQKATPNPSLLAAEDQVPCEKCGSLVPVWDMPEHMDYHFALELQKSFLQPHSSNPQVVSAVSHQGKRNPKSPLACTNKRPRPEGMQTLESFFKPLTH

DNA polymerase iota = DNA polymerase iota (Mus musculus, UniProt Q6R3M4); assay: Inhibition of C-terminal His6-tagged mouse DNA polymerase iota using poly(dA)/oligo(dT)18 (A/T = 2/1) and dTTP as the DNA template-primer and nucleotide substrate after 60 mins; summary of the method: as §1
Sequence of DNA polymerase iota (Q6R3M4 whole entry, the tested form may be a part): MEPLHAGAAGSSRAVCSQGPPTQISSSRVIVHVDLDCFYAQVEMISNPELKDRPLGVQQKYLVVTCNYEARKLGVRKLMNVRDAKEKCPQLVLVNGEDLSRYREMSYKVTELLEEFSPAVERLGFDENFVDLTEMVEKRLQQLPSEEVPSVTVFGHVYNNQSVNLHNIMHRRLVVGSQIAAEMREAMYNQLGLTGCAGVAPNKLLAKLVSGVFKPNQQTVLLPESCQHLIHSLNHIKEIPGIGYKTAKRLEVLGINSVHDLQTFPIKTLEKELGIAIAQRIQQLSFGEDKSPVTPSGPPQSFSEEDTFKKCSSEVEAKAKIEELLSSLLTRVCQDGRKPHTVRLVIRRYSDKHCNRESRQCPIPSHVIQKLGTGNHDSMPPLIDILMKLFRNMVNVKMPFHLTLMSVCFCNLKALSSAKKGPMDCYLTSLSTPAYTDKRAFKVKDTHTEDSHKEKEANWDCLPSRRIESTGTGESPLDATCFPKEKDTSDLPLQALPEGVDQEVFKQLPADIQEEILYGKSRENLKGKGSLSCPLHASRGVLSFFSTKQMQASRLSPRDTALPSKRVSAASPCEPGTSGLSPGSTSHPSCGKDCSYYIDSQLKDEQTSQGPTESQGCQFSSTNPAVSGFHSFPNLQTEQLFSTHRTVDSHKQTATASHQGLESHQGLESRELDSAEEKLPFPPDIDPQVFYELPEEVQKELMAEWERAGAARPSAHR

DNA polymerase kappa = DNA polymerase kappa (Homo sapiens, UniProt Q9UBT6); assay: Inhibition of C-terminal His6-tagged human DNA polymerase kappa (amino acids 1 to 560) using poly(dA)/oligo(dT)18 (A/T = 2/1) and dTTP as the DNA template-primer and nucleotide substrate after 60 mins; summary of the method: as §1
Sequence of DNA polymerase kappa (Q9UBT6 whole entry, the tested form may be a part): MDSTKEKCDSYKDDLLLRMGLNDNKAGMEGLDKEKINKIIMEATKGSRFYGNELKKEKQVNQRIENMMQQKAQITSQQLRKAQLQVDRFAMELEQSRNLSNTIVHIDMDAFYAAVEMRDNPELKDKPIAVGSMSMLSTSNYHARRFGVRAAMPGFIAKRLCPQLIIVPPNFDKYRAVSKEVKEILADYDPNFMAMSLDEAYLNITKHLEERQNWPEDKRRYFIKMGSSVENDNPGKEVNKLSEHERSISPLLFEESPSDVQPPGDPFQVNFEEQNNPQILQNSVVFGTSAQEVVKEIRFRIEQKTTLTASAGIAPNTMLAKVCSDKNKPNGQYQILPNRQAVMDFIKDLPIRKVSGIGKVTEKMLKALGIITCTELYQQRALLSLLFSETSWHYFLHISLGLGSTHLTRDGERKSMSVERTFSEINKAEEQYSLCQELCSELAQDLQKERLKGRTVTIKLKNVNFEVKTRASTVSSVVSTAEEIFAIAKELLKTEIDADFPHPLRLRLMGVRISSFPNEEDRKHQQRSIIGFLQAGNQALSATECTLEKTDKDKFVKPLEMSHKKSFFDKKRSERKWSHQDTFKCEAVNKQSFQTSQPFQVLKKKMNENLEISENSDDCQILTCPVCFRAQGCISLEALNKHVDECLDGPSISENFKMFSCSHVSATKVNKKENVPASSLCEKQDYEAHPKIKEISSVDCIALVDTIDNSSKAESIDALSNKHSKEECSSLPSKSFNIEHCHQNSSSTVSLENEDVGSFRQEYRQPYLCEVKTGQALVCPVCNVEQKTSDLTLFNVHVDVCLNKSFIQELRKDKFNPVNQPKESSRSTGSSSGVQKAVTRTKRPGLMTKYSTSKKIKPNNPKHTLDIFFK

[3] = Inhibition of cauliflower DNA polymerase alpha using poly(dA)/oligo(dT)18 (A/T = 2/1) and dTTP as the DNA template-primer and nucleotide substrate after 60 mins; parameters: species or system Brassica oleracea var. botrytis; summary of the method: as §1
[4] = Inhibition of Escherichia coli DNA polymerase 1 Klenow fragment using poly(dA)/oligo(dT)18 (A/T = 2/1) and dTTP as the DNA template-primer and nucleotide substrate after 60 mins; summary of the method: as §1
[5] = biological target: DNA polymerase I, thermostable (Thermus aquaticus, UniProt P19821); assay: Inhibition of Taq polymerase using poly(dA)/oligo(dT)18 (A/T = 2/1) and dTTP as the DNA template-primer and nucleotide substrate at 74 degree C after 60 mins; summary of the method: as §1
[6] = biological target: DNA-directed DNA polymerase (Enterobacteria phage T4, UniProt P04415); assay: Inhibition of T4 pol using poly(dA)/oligo(dT)18 (A/T = 2/1) and dTTP as the DNA template-primer and nucleotide substrate after 60 mins; parameters: species or system Tequatrovirus T4; summary of the method: as §1
Sequence of DNA-directed DNA polymerase (P04415 whole entry): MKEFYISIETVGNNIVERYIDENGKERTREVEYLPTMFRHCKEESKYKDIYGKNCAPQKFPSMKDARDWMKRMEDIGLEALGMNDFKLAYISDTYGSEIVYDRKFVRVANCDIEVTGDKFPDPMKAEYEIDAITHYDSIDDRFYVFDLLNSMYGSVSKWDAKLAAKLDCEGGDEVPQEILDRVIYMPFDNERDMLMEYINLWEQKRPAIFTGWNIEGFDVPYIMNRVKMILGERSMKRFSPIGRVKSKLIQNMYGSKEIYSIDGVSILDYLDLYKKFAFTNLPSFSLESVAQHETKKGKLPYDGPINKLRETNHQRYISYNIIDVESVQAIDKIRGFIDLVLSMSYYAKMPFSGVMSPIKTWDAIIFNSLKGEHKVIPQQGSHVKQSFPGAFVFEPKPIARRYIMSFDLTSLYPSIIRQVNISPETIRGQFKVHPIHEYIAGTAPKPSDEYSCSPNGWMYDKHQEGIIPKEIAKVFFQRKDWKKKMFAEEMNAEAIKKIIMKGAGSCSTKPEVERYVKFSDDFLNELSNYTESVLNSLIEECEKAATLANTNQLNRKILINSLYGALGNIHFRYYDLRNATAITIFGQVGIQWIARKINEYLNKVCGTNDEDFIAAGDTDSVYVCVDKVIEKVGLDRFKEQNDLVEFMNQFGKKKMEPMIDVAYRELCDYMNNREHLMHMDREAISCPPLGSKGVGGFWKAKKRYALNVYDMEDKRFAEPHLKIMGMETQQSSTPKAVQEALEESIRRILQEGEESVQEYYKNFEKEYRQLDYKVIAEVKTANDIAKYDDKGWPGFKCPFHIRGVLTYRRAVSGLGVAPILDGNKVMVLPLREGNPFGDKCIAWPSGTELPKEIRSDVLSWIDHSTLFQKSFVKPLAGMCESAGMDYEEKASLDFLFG

[7] = Inhibition of calf primase of DNA polymerase alpha; parameters: species or system Bos taurus
Summary of the method: (§2)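 Calf primase of pol α and mouse IMP dehydrogenase type II measured by standard assays per manufacturer's specifications. Activity relative to no-compound control (100%).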

T7 RNA polymerase = T7 RNA polymerase (Enterobacteria phage T7, UniProt P00573); assay: Inhibition of T7 RNA polymerase using salmon sperm DNA and [3H]UTP at 25 degree C after 30 mins by liquid scintillation counting; parameters: species or system Escherichia phage T7
[8] = biological target: Inosine-5'-monophosphate dehydrogenase 2 (Mus musculus, UniProt P24547); assay: Inhibition of mouse IMP dehydrogenase type 2; summary of the method: as §2
Sequence of Inosine-5'-monophosphate dehydrogenase 2 (P24547 whole entry): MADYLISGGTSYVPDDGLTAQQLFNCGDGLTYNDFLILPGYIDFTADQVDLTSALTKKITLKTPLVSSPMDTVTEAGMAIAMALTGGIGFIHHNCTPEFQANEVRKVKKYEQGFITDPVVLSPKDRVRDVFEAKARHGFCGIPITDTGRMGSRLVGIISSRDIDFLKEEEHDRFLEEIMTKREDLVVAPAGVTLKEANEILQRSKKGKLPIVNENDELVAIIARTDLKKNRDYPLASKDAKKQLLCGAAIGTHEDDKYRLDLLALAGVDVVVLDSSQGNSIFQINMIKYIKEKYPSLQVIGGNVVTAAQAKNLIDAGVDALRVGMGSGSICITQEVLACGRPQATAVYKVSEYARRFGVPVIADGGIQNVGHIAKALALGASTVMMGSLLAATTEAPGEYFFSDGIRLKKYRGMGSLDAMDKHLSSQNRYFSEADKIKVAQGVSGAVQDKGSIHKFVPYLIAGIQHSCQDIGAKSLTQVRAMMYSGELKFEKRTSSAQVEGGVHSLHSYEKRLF

Polynucleotide kinase = Polynucleotide kinase (Enterobacteria phage T4, UniProt P06855); assay: Inhibition of T4 polynucleotide kinase using 5'-hydroxyl termini of DNA and [gamma-32ATP] after 30 mins by liquid scintillation counting; parameters: species or system Tequatrovirus T4
Sequence of Polynucleotide kinase (P06855 whole entry): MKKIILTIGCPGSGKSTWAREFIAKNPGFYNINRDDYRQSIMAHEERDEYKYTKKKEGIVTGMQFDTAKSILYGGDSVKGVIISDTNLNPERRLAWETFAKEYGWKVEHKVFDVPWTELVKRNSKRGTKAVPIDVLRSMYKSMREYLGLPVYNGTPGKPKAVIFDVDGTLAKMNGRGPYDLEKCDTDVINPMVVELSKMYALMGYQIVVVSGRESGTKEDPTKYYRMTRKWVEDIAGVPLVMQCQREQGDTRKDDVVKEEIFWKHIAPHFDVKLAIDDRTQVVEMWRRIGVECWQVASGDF

Nucleic Acid = assay: Binding affinity to DNA assessed as thermal transition of DNA relative to control; type: nucleic-acid assay
Mus musculus = assay: Antiinflammatory activity in mouse assessed as inhibition of TPA-induced mouse ear edema at 500 ug/ear administered 30 mins before TPA challenge measured after 7 hrs relative to untreated control; type: functional, organism-based
Summary of the method: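 Compound (500 µg) applied to one mouse ear; 30 min later TPA (0.5 µg) applied to both ears. Edema scored after 7 h and expressed as percentage of edema. Mean ± SE, n = 6.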

[9] = Inhibition of rice DNA polymerase lambda using poly(dA)/oligo(dT)18 (A/T = 2/1) and dTTP as the DNA template-primer and nucleotide substrate after 60 mins; parameters: species or system Oryza sativa; summary of the method: as §1
Bos taurus = species on record: Bos taurus; assay: Inhibition of calf DNA polymerase alpha using poly(dA)/oligo(dT)18 (A/T = 2/1) and dTTP as the DNA template-primer and nucleotide substrate at 10 uM after 60 mins; summary of the method: as §1
Homo sapiens = species on record: Homo sapiens; assay: Inhibition of histidine-tagged human DNA polymerase gamma using poly(dA)/oligo(dT)18 (A/T = 2/1) and dTTP as the DNA template-primer and nucleotide substrate at 10 uM after 60 mins; summary of the method: as §1
[10] = biological target: T1, DNA polymerase lambda (Homo sapiens) (UniProt Q9UGP5); assay: Inhibition of recombinant His-tagged human DNA polymerase lambda using bovine deoxyribonuclease 1-treated DNA and dNTP as the DNA template-primer and nucleotide substrate at 10 uM after 60 mins
T1 sequence (whole entry): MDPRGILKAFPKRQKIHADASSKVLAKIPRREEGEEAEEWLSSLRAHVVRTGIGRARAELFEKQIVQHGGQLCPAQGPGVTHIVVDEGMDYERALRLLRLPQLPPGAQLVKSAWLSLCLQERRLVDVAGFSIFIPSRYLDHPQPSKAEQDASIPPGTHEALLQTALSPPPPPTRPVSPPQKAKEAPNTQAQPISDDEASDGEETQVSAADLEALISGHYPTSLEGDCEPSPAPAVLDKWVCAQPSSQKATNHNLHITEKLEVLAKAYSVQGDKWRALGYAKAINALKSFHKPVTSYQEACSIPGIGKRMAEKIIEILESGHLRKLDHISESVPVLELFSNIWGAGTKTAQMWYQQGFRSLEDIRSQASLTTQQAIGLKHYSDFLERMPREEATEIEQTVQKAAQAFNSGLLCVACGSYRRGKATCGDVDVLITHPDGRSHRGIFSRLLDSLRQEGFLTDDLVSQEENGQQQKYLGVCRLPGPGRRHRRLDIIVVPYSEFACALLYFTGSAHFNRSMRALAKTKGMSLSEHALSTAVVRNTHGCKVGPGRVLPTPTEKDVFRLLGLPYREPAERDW

[11] = Inhibition of human DNA polymerase epsilon using poly(dA)/oligo(dT)18 (A/T = 2/1) and dTTP as the DNA template-primer and nucleotide substrate after 60 mins; summary of the method: as §1
DNA polymerase beta = DNA polymerase beta (Rattus norvegicus, UniProt P06766); assay: Inhibition of rat pol beta using poly(dA)/oligo(dT)18 (A/T = 2/1) and dTTP as the DNA template-primer and nucleotide substrate after 60 mins; summary of the method: as §1
DNA polymerase lambda = DNA polymerase lambda (Homo sapiens, UniProt Q9UGP5); assay: Inhibition of His-tagged human DNA polymerase lambda using poly(dA)/oligo(dT)18 (A/T = 2/1) and dTTP as the DNA template-primer and nucleotide substrate after 60 mins; summary of the method: as §1

Q: What does the source list for `CCCCCCCC/C=C\CCCCCCCC(=O)Oc1cccc2c1C(=O)C=CC2=O`?
A: IC50 [1]: 10.8 µM; IC50 [2]: 11.9 µM; IC50 (DNA polymerase eta): 8.4 µM; IC50 (DNA polymerase iota): 8.7 µM; IC50 (DNA polymerase kappa): 8.1 µM; IC50 [3]: > 200 µM; IC50 [4]: > 100 µM; IC50 [5]: > 100 µM; IC50 [6]: > 100 µM; IC50 [7]: > 100 µM; IC50 (T7 RNA polymerase): > 100 µM; IC50 [8]: > 100 µM; IC50 (Polynucleotide kinase): > 100 µM; Activity (Nucleic Acid): inactive; Activity (Mus musculus): Active; IC50 [9]: > 200 µM; inhibition (Bos taurus): Active; inhibition (Homo sapiens): Active; inhibition [10]: Active; IC50 [11]: 0.7 µM; IC50 (DNA polymerase beta): 11.5 µM; IC50 (DNA polymerase lambda): 10.2 µM

Q: With `CCCCCCCCCCCC(=O)Oc1cccc2c1C(=O)C=CC2=O` as the molecule, how does the IC50 [1] read?
A: 7.9 µM

Q: What about the IC50 [2] of the same molecule?
A: 8.4 µM

Q: And the IC50 (DNA polymerase eta)?
A: 6.9 µM

Q: What about the IC50 (DNA polymerase iota) of the same molecule?
A: 7.1 µM

Q: What about the IC50 (DNA polymerase kappa) of the same molecule?
A: 6.8 µM

Q: And the IC50 [3]?
A: > 100 µM

Q: What about the IC50 [4] of the same molecule?
A: > 100 µM

Q: And the IC50 [5]?
A: > 100 µM

Q: What about the IC50 [6] of the same molecule?
A: > 100 µM

Q: And the IC50 [7]?
A: > 100 µM

Q: And the IC50 (T7 RNA polymerase)?
A: > 100 µM

Q: What about the IC50 [8] of the same molecule?
A: > 100 µM

Q: What about the IC50 (Polynucleotide kinase) of the same molecule?
A: > 100 µM

Q: And the Activity (Nucleic Acid)?
A: inactive

Q: And the Activity (Mus musculus)?
A: Active

Q: And the IC50 [9]?
A: > 100 µM

Q: And the inhibition (Bos taurus)?
A: Active

Q: What about the inhibition (Homo sapiens) of the same molecule?
A: Active

Q: And the inhibition [10]?
A: Active

Q: And the IC50 [11]?
A: 6.6 µM

Q: What about the IC50 (DNA polymerase beta) of the same molecule?
A: 7.6 µM

Q: What about the IC50 (DNA polymerase lambda) of the same molecule?
A: 7 µM
